Activity calls are given as the source filed them. No cut-off for these calls is given here.
Legend:
[1] = molecular target: Mast/stem cell growth factor receptor Kit (Homo sapiens) (UniProt P10721); assay: Inhibition of cKIT in human GISTT1 cells assessed as suppression of STAT5 phosphorylation at Y694 up to 10 uM after 2 hrs by Western blot analysis; format: cell-based
[2] = molecular target: Mast/stem cell growth factor receptor Kit (Homo sapiens) (UniProt P10721); assay: Inhibition of cKIT in human GIST882 cells assessed as suppression of STAT5 phosphorylation at Y694 up to 10 uM after 2 hrs by Western blot analysis; format: cell-based
[3] = molecular target: Mast/stem cell growth factor receptor Kit (Homo sapiens) (UniProt P10721); assay: Inhibition of cKIT autophosphorylation at Y719 in human GIST48B cells up to 10 uM after 2 hrs by Western blot analysis; format: cell-based
[4] = molecular target: Mast/stem cell growth factor receptor Kit (Homo sapiens) (UniProt P10721); assay: Inhibition of cKIT in human GIST48B cells assessed as suppression of ERK phosphorylation at T202/Y204 up to 10 uM after 2 hrs by Western blot analysis; format: cell-based
GISTT1 [5] = assay: Induction of apoptosis in human GISTT1 cells assessed as caspase 3 cleavage up to 3 uM after 48 hrs by Western blot analysis; format: functional, cell-based
GISTT1 [6] = assay: Induction of apoptosis in human GISTT1 cells assessed as PARP cleavage up to 3 uM after 48 hrs by Western blot analysis; format: functional, cell-based
GIST48B = assay: Induction of apoptosis in human GIST48B cells assessed as PARP cleavage up to 3 uM after 72 hrs by Western blot analysis; format: functional, cell-based
[7] = AUC(0 to t) in Sprague-Dawley rat plasma at 10 mg/kg, po; format: ADME, organism-based
How it was run: (§1)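 Male Sprague-Dawley rats, 8 weeks old, fasted overnight, dosed iv or orally. Formulation was 5% DMSO/40% PEG400/55% saline at 1 mg/mL. Blood (~0.2 mL) was drawn from the jugular vein into heparin. Sampling: iv at 1 min to 8 h; oral at 5 min to 24 h. Plasma was separated by centrifugation at 2−8 °C and stored at −80 °C.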

[8] = Apparent volume of distribution in Sprague-Dawley rat plasma at 1 mg/kg, iv; format: ADME, organism-based; conditions: read-out: Vz; how it was run: as §1
[9] = Cmax in Sprague-Dawley rat plasma at 10 mg/kg, po; format: ADME, organism-based; design: dose 10 mg/kg, route oral; how it was run: as §1
[10] = Oral bioavailability in Sprague-Dawley rat plasma at 10 mg/kg; format: ADME, organism-based
How it was run: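 Male Sprague–Dawley rats, 8 weeks old, six in total, fasted overnight; compound dissolved in 5% DMSO/40% PEG400/55% saline (1 mg/mL dosing solution), given iv or orally. About 0.2 mL jugular blood taken with heparin at 1 min–8 h (iv) or 5 min–24 h (oral); plasma separated at 2–8 °C and stored at −80 °C before analysis.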

[11] = Antitumor activity against human GISTT1 cells xenografted in nu/nu mouse assessed as tumor growth inhibition at 50 mg/kg/day administered through oral gavage after 21 days; format: functional; conditions: 504 h, read-out: TGI
How it was run: (§2)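 Female nu/nu mice, 6 weeks old, received 5 × 10⁶ GIST-T1 cells in PBS/Matrigel (1:1) subcutaneously in the right flank. At 100−200 mm³, six mice per group were dosed daily by oral gavage at 25, 50 or 100 mg/kg/d in 0.5% methylcellulose/0.4% Tween80, or vehicle. Tumor volume was taken as (W²×L)/2, with body weight and tumor measured daily. Tumors were stained for Ki67 (IHC, 1:50 antibody) and by TUNEL.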

GISTT1 [12] = assay: Induction of apoptosis in human GISTT1 cells xenografted in nu/nu mouse at 25 to 100 mg/kg/day administered through oral gavage after 21 days by tunel assay; format: functional, organism-based; how it was run: as §2
[13] = molecular target: Mast/stem cell growth factor receptor Kit (Homo sapiens) (UniProt P10721); assay: Inhibition of Tel-fused cKIT (unknown origin) transfected in mouse BAF3 cells assessed as decrease in cell proliferation after 72 hrs by celltiter-glo/CCK8 assay; format: cell-based
How it was run: (§3)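 Cells were seeded at 1 to 3 × 10⁴ cells/mL with serial compound concentrations and incubated 72 h at 37 °C, 5% CO₂. Viability was read by CellTiter-Glo luminescence or CCK-8 absorbance (450/655 nm). GI50 values are from triplicate testing. GIST-T1 and CHO were grown in DMEM/10% FBS; GIST-882, GIST-48B and MV4-11 in IMDM/10% FBS; other lines in RPMI 1640/10% FBS.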

[14] = system: Mast/stem cell growth factor receptor Kit (Homo sapiens), P10721 [N822K]; assay: Inhibition of Tel-fused cKIT N822K mutant (unknown origin) transfected in mouse BAF3 cells assessed as decrease in cell proliferation after 72 hrs by celltiter-glo/CCK8 assay; format: cell-based
[15] = system: Mast/stem cell growth factor receptor Kit (Homo sapiens), P10721 [T670I]; assay: Inhibition of Tel-fused cKIT T670I mutant (unknown origin) transfected in mouse BAF3 cells assessed as decrease in cell proliferation after 72 hrs by celltiter-glo/CCK8 assay; format: cell-based
How it was run: (§4)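 Stable BaF3 lines made by retroviral transduction with mutagenized TEL-KIT MSCV vectors, puromycin selection 48 h, then gradual IL-3 withdrawal until IL-3-independent; grown in RPMI 1640 with 10% FBS. Cells at 1 to 3 × 10⁴ cells/mL exposed to a concentration series for 72 h; viability read by CellTiter-Glo luminescence or CCK-8 absorbance (450/655 nm); GI50 from triplicate testing.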

[16] = system: Mast/stem cell growth factor receptor Kit (Homo sapiens), P10721 [V654A]; assay: Inhibition of Tel-fused cKIT V654A mutant (unknown origin) transfected in mouse BAF3 cells assessed as decrease in cell proliferation after 72 hrs by celltiter-glo/CCK8 assay; format: cell-based; how it was run: as §4
[17] = molecular target: Mast/stem cell growth factor receptor Kit (Homo sapiens) (UniProt P10721); assay: Inhibition of Tel-fused cKIT L567P mutant (unknown origin) transfected in mouse BAF3 cells assessed as decrease in cell proliferation after 72 hrs by celltiter-glo/CCK8 assay; format: cell-based
[18] = Antiproliferative activity against cKIT dependent human GISTT1 cells assessed as reduction in cell viability after 72 hrs by celltiter-glo/CCK8 assay; format: functional; conditions: GISTT1, 72 h; how it was run: as §3
MV4-11 = assay: Antiproliferative activity against FLT3-ITD dependent human MV4-11 cells assessed as reduction in cell viability after 72 hrs by celltiter-glo/CCK8 assay; format: functional; conditions: MV4-11, 72 h; how it was run: as §3
[19] = Antiproliferative activity against human GIST48B cells assessed as reduction in cell viability after 72 hrs by celltiter-glo/CCK8 assay; format: functional; how it was run: as §3
K562 = assay: Antiproliferative activity against BCR-ABL dependent human K562 cells assessed as reduction in cell viability after 72 hrs by celltiter-glo/CCK8 assay; format: functional; conditions: K562, 72 h; how it was run: as §3
[20] = Antiproliferative activity against human BCR-ABL dependent MEG01 cells assessed as reduction in cell viability after 72 hrs by celltiter-glo/CCK8 assay; format: functional; conditions: MEG-01, 72 h
[21] = Antiproliferative activity against human U937 cells assessed as reduction in cell viability after 72 hrs by celltiter-glo/CCK8 assay; format: functional; conditions: U-937, 72 h; how it was run: as §3
[22] = Antiproliferative activity against human HL60 cells assessed as reduction in cell viability after 72 hrs by celltiter-glo/CCK8 assay; format: functional; conditions: HL-60, 72 h; how it was run: as §3
[23] = molecular target: Mast/stem cell growth factor receptor Kit (Homo sapiens) (UniProt P10721); assay: Inhibition of cKIT autophosphorylation at Y719 in human GISTT1 cells up to 10 uM after 2 hrs by Western blot analysis; format: cell-based
[24] = molecular target: Mast/stem cell growth factor receptor Kit (Homo sapiens) (UniProt P10721); assay: Inhibition of cKIT autophosphorylation at Y719 in human GIST882 cells up to 10 uM after 2 hrs by Western blot analysis; format: cell-based

Sequence of Mast/stem cell growth factor receptor Kit (Homo sapiens) (P10721 whole entry, the tested form may be a part): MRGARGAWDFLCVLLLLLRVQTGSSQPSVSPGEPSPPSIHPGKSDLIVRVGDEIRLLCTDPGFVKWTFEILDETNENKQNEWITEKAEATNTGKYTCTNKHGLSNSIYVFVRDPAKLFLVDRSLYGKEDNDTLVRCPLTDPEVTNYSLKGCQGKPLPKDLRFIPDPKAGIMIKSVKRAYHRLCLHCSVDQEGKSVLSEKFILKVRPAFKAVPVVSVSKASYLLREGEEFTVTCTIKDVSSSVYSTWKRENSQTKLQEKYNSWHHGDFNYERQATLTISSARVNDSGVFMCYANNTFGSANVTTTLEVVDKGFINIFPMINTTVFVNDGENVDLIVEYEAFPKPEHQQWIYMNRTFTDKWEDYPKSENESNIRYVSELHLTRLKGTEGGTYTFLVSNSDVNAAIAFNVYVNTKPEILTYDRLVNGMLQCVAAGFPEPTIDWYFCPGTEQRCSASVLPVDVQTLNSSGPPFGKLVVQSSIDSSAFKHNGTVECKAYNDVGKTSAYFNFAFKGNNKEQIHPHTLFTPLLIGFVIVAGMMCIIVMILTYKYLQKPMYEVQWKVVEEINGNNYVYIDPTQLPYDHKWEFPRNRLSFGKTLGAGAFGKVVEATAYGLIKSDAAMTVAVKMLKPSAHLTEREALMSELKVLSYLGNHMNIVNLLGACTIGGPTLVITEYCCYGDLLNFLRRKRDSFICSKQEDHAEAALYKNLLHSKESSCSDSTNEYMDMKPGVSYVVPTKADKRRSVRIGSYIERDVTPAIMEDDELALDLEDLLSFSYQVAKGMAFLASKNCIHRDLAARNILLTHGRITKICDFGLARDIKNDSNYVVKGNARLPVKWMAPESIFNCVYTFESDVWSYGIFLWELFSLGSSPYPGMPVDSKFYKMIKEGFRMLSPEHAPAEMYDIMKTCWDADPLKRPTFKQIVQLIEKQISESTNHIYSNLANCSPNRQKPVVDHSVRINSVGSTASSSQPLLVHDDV
Sequence of Mast/stem cell growth factor receptor Kit (Homo sapiens), P10721 [T670I] (P10721 whole entry T670I, the tested form may be a part): as the sequence (P10721 whole entry, the tested form may be a part) above, with T670I counted along it
Sequence of Mast/stem cell growth factor receptor Kit (Homo sapiens), P10721 [N822K] (P10721 whole entry N822K, the tested form may be a part): as the sequence (P10721 whole entry, the tested form may be a part) above, with N822K counted along it
Sequence of Mast/stem cell growth factor receptor Kit (Homo sapiens), P10721 [V654A] (P10721 whole entry V654A, the tested form may be a part): as the sequence (P10721 whole entry, the tested form may be a part) above, with V654A counted along it

With Cc1ccc(NC(=O)c2cccc(C(F)(F)F)c2)cc1OC1CCN(C(=O)c2ccncc2)CC1 the inhibition [1] was “Active”, the inhibition [2] was “Active” and the inhibition [3] was “Active”. The inhibition [4] was “inactive”, the Activity (GISTT1 [5]) was “Active” and the Activity (GISTT1 [6]) was “Active”. The Activity (GIST48B) was “inactive”, the AUC(0-t) [7] was 715 ng·h/mL and the Vd [8] was 3.22 L/kg. It also gave a Cmax [9] of 125 ng/mL, a bioavailability [10] of 36.1% and an inhibition in vivo at 50 mg/kg/day [11] of 35%. For the same compound, the Activity (GISTT1 [12]) was “Active”, the GI50 [13] was 190 nM and the GI50 [14] was 1060 nM. For the same compound, the GI50 [15] was 8240 nM, the GI50 [16] was 1030 nM and the GI50 [17] was 150 nM. For the same compound, the GI50 [18] was 21 nM, the GI50 (MV4-11) was greater than 10000 nM and the GI50 [19] was greater than 10000 nM. For the same compound, the GI50 (K562) was greater than 10000 nM, the GI50 [20] was 7430 nM and the GI50 [21] was greater than 10000 nM. The GI50 [22] was greater than 10000 nM, the inhibition [23] was “Active” and the inhibition [24] was “Active”.
